From ChEMBL document CHEMBL1811757, “Discovery of naturally occurring aurones that are potent allosteric inhibitors of hepatitis C virus RNA-dependent RNA polymerase” (J Med Chem, 2011) come the findings set out here.

SMILES strings stand for the structures. Calls of active or inactive are those of the source. The calls are words filed in the database; no cut-off is given here.

Series [1] can be described thus: Inhibition of HCV genotype 1b J4 N-terminal His-tagged NS5Bdelta21 polymerase expressed in Escherichia coli C41(DE3) assessed as amount of double-stranded RNA synthesis. Also noted: species or system Hepatitis C virus isolate HC-J4.
Series [2] concerns Hepatitis C virus isolate HC-J4. The experiment in a line: Inhibition of HCV genotype 1b J4 N-terminal His-tagged NS5Bdelta21 polymerase expressed in Escherichia coli C41(DE3) assessed as amount of double-stranded RNA synthesis at 20 uM.
Another series relates to Hepatitis C virus. The experiment in a line: Antiviral activity against HCV JFH-1 assessed as inhibition of viral replication by cell based assay. The class given is functional, organism-based, Hepacivirus hominis.
Series [3] concerns Hepatitis C virus isolate HC-J4. The experiment in a line: Ratio of IC50 for HCV genotype 1b J4 NS5Bdelta21 polymerase P495L mutant to IC50 for HCV genotype 1b J4 wild type N-terminal His-tagged NS5Bdelta21 polymerase. In a few lines:
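IC50 measured in cell-free poly U/ATP double-stranded RNA synthesis assay for purified His-tagged NS5BΔ21 P495L mutant and wild type, both prepared identically by Ni-NTA purification. Mutant IC50 divided by wild-type IC50 and reported as fold difference. A Thumb Pocket I benzimidazole inhibitor served as control.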

The test system of a further series is Huh-7. The experiment in a line: Cytotoxicity against human HuH7 cells up to 512 uM after 72 hrs by MTT assay. The following applies: huh-7, 72 h. The class given is cell-based. In a few lines:
(§1)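 Cells trypsinized in exponential growth and plated at 2000 (HuH7) or 1000 (HEK293) per well. Allowed to attach 96 h at 37°C, 5% CO2. Drug diluted in medium with 1% DMSO final, then 72 h at 37°C, 5% CO2. Viability read by MTT colorimetric assay.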

In the next series the test system is HEK293. Description: Cytotoxicity against human HEK293 cells up to 512 uM after 72 hrs by MTT assay. The class given is cell-based. As to conditions: hek293, 72 h. In outline:
as §1

The subject of series [4] is RNA-directed RNA polymerase (Hepacivirus hominis), O39930 [H95Q]. The experiment in a line: Inhibition of HCV genotype 1b J4 NS5Bdelta21 polymerase H95Q mutant expressed in Escherichia coli C41(DE3) assessed as amount of double-stranded RNA synthesis. The following applies: Hepatitis C virus isolate HC-J4. In a few lines: (§2)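 N-terminal His6-tagged NS5BΔ21 (C-terminal 21 residues removed) point mutants, made by site-directed mutagenesis, sequence-verified and purified like wild type: Ni-NTA affinity, imidazole elution, dialysis into Tris pH 7.5/sodium acetate/DTT/EDTA/10% glycerol. Cell-free assay quantifies double-stranded RNA synthesized on poly U homopolymeric template with ATP. IC50 determined per mutant.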

In series [5] the test system is RNA-directed RNA polymerase (Hepacivirus hominis), O39930 [C316Y]. The experiment in a line: Inhibition of HCV genotype 1b J4 NS5Bdelta21 polymerase C316Y mutant expressed in Escherichia coli C41(DE3) assessed as amount of double-stranded RNA synthesis. The following applies: Hepatitis C virus isolate HC-J4. In outline: as §2
In series [6] the test system is RNA-directed RNA polymerase (Hepacivirus hominis), O39930 [M423T]. Description: Inhibition of HCV genotype 1b J4 NS5Bdelta21 polymerase M423T mutant expressed in Escherichia coli C41(DE3) assessed as amount of double-stranded RNA synthesis. The following applies: Hepatitis C virus isolate HC-J4. In a few lines: as §2
RNA-directed RNA polymerase (Hepacivirus hominis), O39930 [M423T], sequence (O39930 entry or part of it M423T): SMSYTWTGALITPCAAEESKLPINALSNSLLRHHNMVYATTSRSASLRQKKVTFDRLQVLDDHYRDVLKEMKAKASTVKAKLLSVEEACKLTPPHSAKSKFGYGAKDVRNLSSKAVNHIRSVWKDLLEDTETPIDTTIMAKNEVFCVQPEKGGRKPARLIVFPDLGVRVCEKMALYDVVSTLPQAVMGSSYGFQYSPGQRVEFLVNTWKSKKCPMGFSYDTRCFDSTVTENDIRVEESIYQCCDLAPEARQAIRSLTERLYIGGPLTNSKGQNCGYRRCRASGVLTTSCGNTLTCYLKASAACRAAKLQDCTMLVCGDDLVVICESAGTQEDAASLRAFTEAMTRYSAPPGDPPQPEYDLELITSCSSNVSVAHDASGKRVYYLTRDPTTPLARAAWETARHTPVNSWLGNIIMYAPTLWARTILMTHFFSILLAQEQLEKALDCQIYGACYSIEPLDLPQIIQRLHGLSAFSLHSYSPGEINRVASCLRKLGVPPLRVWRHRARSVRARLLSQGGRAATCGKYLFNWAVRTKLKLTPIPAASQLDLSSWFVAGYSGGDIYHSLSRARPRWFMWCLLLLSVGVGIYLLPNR

RNA-directed RNA polymerase (Hepacivirus hominis), O39930 [H95Q], sequence (O39930 entry or part of it H95Q): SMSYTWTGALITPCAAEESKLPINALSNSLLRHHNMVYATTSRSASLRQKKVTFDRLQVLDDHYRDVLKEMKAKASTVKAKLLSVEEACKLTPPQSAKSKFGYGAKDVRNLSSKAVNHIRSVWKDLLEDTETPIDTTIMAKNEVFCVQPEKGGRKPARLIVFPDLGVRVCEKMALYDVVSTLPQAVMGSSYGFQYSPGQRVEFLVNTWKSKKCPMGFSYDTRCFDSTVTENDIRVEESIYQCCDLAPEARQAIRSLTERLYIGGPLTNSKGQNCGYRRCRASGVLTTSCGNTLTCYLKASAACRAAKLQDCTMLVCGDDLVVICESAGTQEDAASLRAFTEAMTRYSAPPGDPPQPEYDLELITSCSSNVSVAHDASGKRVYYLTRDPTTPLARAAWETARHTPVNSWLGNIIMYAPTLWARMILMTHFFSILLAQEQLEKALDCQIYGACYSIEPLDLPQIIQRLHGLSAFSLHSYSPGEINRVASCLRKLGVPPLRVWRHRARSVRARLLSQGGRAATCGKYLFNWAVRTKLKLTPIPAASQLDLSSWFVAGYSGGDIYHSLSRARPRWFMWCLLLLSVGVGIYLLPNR
RNA-directed RNA polymerase (Hepacivirus hominis), O39930 [C316Y], sequence (O39930 entry or part of it C316Y): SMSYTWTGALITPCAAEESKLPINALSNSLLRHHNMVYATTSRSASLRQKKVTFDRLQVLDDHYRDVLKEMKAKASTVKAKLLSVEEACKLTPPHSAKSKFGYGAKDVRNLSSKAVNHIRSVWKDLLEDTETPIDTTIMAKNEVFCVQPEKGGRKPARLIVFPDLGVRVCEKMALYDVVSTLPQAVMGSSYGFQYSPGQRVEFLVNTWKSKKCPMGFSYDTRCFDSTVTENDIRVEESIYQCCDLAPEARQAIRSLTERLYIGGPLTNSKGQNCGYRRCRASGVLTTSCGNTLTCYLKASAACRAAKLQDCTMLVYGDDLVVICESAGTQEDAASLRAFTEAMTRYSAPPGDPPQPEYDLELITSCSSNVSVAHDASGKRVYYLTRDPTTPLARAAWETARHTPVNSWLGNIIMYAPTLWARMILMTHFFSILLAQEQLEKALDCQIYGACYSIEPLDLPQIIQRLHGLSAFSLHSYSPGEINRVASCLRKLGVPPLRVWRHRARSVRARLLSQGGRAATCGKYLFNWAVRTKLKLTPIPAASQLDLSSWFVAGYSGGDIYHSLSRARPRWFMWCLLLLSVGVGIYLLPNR

For the compound `O=C1/C(=C/c2ccc(O)cc2)Oc2cccc(O)c21`, the values for the IC50 (in [1]; in the series on Hepatitis C virus) were 5.9 µM and 18 µM, respectively. Further, in [2], the inhibition (usually the percentage by which the read-out fell short of the control) is 60%. Moreover, the Ratio IC50 in series [3] is 6. For the same compound, the Activity entry in the series on Huh-7 and in the series on HEK293 was “Non-toxic” throughout. Also, the inhibition result in series [4], in series [5] and in [6] was “Active” in each case.
